Neddylation inh: cullin neddylation inhibition. 0.58% of 360,000 active. TR-FRET cullin neddylation, biochemical. inhibition, % at 25 µM. AID 651699; in the data active = inhibition above about 36%
Target sequence (P61081 whole entry, looked up): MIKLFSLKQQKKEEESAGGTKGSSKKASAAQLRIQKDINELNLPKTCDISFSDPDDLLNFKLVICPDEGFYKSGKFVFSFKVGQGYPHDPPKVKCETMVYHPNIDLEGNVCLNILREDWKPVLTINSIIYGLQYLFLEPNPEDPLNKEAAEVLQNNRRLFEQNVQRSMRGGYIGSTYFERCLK
Target sequence (Q13564 whole entry, looked up): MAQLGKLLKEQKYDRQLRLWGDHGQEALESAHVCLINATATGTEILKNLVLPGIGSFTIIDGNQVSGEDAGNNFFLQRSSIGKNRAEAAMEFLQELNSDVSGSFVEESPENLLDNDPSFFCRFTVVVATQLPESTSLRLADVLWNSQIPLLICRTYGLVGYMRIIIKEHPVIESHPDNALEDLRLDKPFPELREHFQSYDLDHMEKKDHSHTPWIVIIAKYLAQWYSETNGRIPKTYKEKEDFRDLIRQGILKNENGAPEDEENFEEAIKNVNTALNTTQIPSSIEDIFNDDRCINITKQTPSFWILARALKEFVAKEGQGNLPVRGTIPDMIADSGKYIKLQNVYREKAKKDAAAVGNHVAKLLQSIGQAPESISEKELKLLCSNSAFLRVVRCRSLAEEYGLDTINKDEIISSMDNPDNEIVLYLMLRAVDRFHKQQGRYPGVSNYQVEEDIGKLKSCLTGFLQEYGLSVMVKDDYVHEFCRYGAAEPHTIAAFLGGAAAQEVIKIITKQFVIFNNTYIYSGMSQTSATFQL
SR-BI DiI-HDL act: enhances SR-BI lipid uptake from DiI-HDL; activation, % at 12.5 µM; 0.096% of 320,000 active; CHO ldlA[mSR-BI] cells, DiI-HDL uptake fluorescence, 3 h; 100 = double the neutral-control signal;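 active = mean replicate activation of at least 60% and every replicate at or above 60%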;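 also: 0% = median plate neutral-control signal and 100% = twice that signal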
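System: LDL receptor-deficient CHO ldlA cells overexpressing murine SR-BI | Timing: 3 h uptake period with compound, 37 °C | Medium: HEPES-buffered (25 mM, pH 7.4) F12 plus 0.5% BSA | Dosing: Single-point compound dose | Signal: Bottom-read fluorescence, 550/595 nm | Read-out: Retained DiI signal reflecting DiI-HDL uptake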
UBC13 polyUb: blocks human UBC13 polyubiquitin chain formation | TR-FRET | P61088 | 0.47% of 330,000 active | inhibition, % at 20 µM; in the data active = inhibition above about 45%, passing the limit was not always enough
SR-BI DiI inh: mouse SR-BI HDL lipid transfer inhibition; Q61009; ldlA[mSR-BI] CHO cells, DiI-HDL uptake fluorescence, 3 h; inhibition, % at 12.5 µM; 0.96% of 320,000 active; AID 488896;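 active = mean replicate inhibition of at least 70% and a set share of replicates each scoring 70 or more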;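 also: 0% = median of neutral control wells and 100% = median of positive control wells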
Neddyl conf: cullin neddylation inhibition, confirmation; shares compounds with Neddylation inh; TR-FRET cullin neddylation biochemical assay; calls only at 25 µM; 13% of 1,800 active; in the data active = inhibition above about 40%;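 also: neddylation substrate is the cullin 1 ring ligase complex with SKP2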
An asterisk follows results filed as active; i = inactive; · = no result given; + = active, no number. The list is not random: actives were taken first. Their share in the collection is about 1.9%.

SMILES	Neddylation inh	SR-BI DiI-HDL act	UBC13 polyUb	SR-BI DiI inh	Neddyl conf
COc1ccc(C=NNC(=O)c2ccccc2OCc2ccc(F)cc2)c(OC)c1	41.6*	2.0	-2.6	-2.0	i
CCCCc1cc(=O)oc2cc(OC3CCCCC3=O)ccc12 (stereo not given)	38.6*	-18.3	3.0	18.3	i
COc1cc(/C=N/NC(=O)c2ccc(-c3ccccc3)cc2)cc(OC)c1OC	·	-40.3	14.8	40.3	·
CC1CCCCC1NC(=O)COC(=O)/C=C/c1ccc2c(c1)OCO2 (stereo not given)	39.1*	6.0	4.5	-6.0	i
CCC1C(=O)n2nc(-c3ccccc3)cc2N=C1C (stereo not given)	48.8*	-3.1	21.0	3.1	i
Cc1ccc2nc(Cl)cc(=O)n2c1	43.5*	4.4	·	-4.4	i
COc1ccc(C(=O)N[C@H](C(=O)Nc2cccc(S(=O)(=O)N3CCOCC3)c2)C(C)C)cc1	1.6	·	·	·	·
Cc1cc(/C=C(\C#N)C(=O)OCC(=O)NC(=O)NC(C)(C)C)c(C)n1CCC(C)C	39.6*	-17.5	-7.3	17.5	i
CCc1ccc(-c2cc(C)no2)cc1S(=O)(=O)N1CCN(c2ccc(F)cc2)CC1	-3.1	-51.4	-6.1	51.4	·
COc1cccc(C(=O)Nc2nc(-c3ccc(S(=O)(=O)N4CCOCC4)cc3)cs2)c1	-81.9	-65.0	-0.7	65.0	·
CC(C)c1ccc(/C=C/C(=O)NC(=S)NN2CCOCC2)cc1	0.6	-16.5	6.0	16.5	·
CCOC(=O)C1CCN(C(=O)c2cn(CCOC)c(=O)c3c2c2ccccc2n3C)CC1	37.6	5.2	15.1	-5.2	·
CCOc1ccc(N/C=C/C(=O)c2ccc(OC)c(OC)c2)cc1	41.3*	-52.3	-4.1	52.3	i
O=C1CC(SC(=Nc2ccccc2)Nc2ccccc2)C(=O)N1c1cccc(Cl)c1 (stereo not given)	3.7	-78.4	7.5	78.4*	·
Cc1ccc(S(=O)(=O)N(C)c2ccc(OCC(=O)Nc3ccc(S(C)(=O)=O)cc3)cc2)cc1	-33.7	-9.1	·	9.1	·
COC(=O)c1ccc(/C=C2\CCn3c2nc2cc(C(=O)O)ccc2c3=O)cc1	55.3*	13.6	1.7	-13.6	+
CCC(=O)Nc1ccc(Cl)c(NC(=S)NC(=O)c2ccco2)c1	4.6	-95.6	-27.2	95.6*	·
CCN(CC)c1ccc(/C=N/NC(=O)c2c(Cl)c(C)nn2C)cc1	38.2*	-6.0	4.2	6.0	i
O=C(O)c1ccc(N=Nc2c(O)[nH]c3ccc(Br)cc23)cc1	-10.0	5.4	-27.4	-5.4	·
CCC(C)C(=O)Nc1nc(C)c(-c2csc(Nc3cc(OC)ccc3OC)n2)s1 (stereo not given)	-2.6	-80.1	-4.4	80.1*	·
O=C(O)c1cccc2c1Cc1cc(Cl)ccc1-2	-18.8	-40.6	·	40.6	·
O=C(Cc1ccc(NC(=O)C2CCN(C(=O)c3ccccc3)CC2)cc1)Nc1cccc(C(=O)N2CCCCC2)c1	0.8	-3.6	·	3.6	·
O=C1CS/C(=N\N=C\c2ccco2)N1c1ccccc1	42.1*	-10.0	-14.1	10.0	i
O=C(c1nc2nc(-c3ccc(Cl)cc3)cc(C(F)(F)F)n2n1)N1CCOCC1	41.2*	·	7.7	·	i
Cc1nc2ccc(C(=O)NC(C)(C)C)cn2c1N(C)C(=O)CCc1ccccc1	11.8	·	·	·	·
SMILES	Neddylation inh	SR-BI DiI-HDL act	UBC13 polyUb	SR-BI DiI inh	Neddyl conf
Cc1ccc(S(=O)(=O)N2CCN(C(=O)N(c3ccccc3)c3ccccc3)CC2)cc1	-4.6	3.4	10.0	-3.4	·
CCOc1ccccc1N(C(=O)c1snc(C(N)=O)c1N)C(C(=O)NCC1CCCO1)c1ccc2ncccc2c1 (stereo not given)	51.8*	5.6	3.0	-5.6	i
COc1ccccc1CCC(=O)Nc1ccc2c(c1)CN(Cc1ccc(CO)o1)CC2	7.6	-76.9	-4.9	76.9*	·
CCCc1cc(=O)oc2c(C)c3occ(C)c3cc12	40.0*	4.8	17.2	-4.8	i
O=C(O)c1[nH]c2ccc(Cl)cc2c1CC(=O)N1CCN(C(=O)c2ccco2)CC1	11.7	7.5	-18.8	-7.5	·
COCCOC(=O)C(C#N)c1nc2ccccc2nc1N1CCCC1 (stereo not given)	41.1*	15.9	-8.6	-15.9	i
Cc1cc(=O)oc2cc(OCC(O)Cn3ccnc3)ccc12 (stereo not given)	40.5*	21.6	-7.6	-21.6	i
CCCc1cc(=O)oc2c(C)c(OC3CCCCC3=O)ccc12 (stereo not given)	34.6	-47.5	8.9	47.5	·
COc1cc(Cl)c(C)cc1NC(=O)COC(=O)c1ccc(CN2CCCC2=O)cc1	-1.2	-2.7	9.7	2.7	·
COCCN1CCN(C(=O)c2cc(COc3ccc(Cl)cc3OC)on2)CC1	-4.4	-1.6	0.8	1.6	·
COC(=O)C1C(O)=C(C(C)=Nc2cccc3ccccc23)C(=O)CC1(C)C (stereo not given)	45.2*	5.5	7.0	-5.5	i
CCc1nn2c(N(C)CCO)cc(C)nc2c1-c1ccc(F)cc1	43.6*	3.3	0.7	-3.3	i
COc1ccc2oc(=O)c(-c3nc4ccccc4o3)cc2c1	48.6*	-15.6	43.4	15.6	+
Cc1ccccc1-c1cnc(C(O)c2c(C)cccc2C)[nH]1 (stereo not given)	-8.4	·	·	·	·
COc1cc(NC(=O)c2cc(=O)[nH]c3ccc(S(=O)(=O)N4CCOCC4)cc23)cc(OC)c1	6.5	1.3	-0.5	-1.3	·
Cc1ccc(-n2c3nc(=O)n(C)c(=O)c-3cc3ccccc32)cc1	61.1*	·	6.2	·	i
O=C1NC[C@@H](CCCCN2CCN(CCC3CCCCC3)C(=O)C2=O)N(Cc2ccccc2)C1=O	2.6	·	·	·	·
COc1ccc(-c2nc3ccc(C)cn3c2CC(C)(C)C)cc1OC	2.2	·	·	·	·
CC(C)(CNC(=O)Cc1ccc(NS(=O)(=O)c2cccc(C(F)(F)F)c2)cc1)N1CCOCC1	-7.8	20.7	-3.8	-20.7	·
CC1CCC(NCCNC(=O)c2ccco2)CC1 (stereo not given)	-0.3	·	1.8	·	·
O=C(N/N=C/c1cc2c(cc1Cl)OCO2)c1ccncc1	-1.1	-29.0	-2.9	29.0	·
C(=C\c1ccc2nncn2c1)/c1ccccc1	45.1*	·	·	·	+
O=c1[nH]c2cc3c(cc2cc1CN(CCc1ccccc1)C(=S)NCCCN1CCOCC1)OCCO3	25.0	·	·	·	·
COc1ccc2c(c1)[nH]c1c(Cl)ncnc12	40.2*	9.2	16.4	-9.2	i
CSc1cccc(NC(=O)CCS(=O)(=O)c2cccc3nonc23)c1	-28.4	-3.9	16.2	3.9	·
CCCCOc1ccc(S(=O)(=O)N2CCN(c3ccc(N4CCN(CC)CC4)nn3)CC2)cc1	45.8*	-1.1	24.3	1.1	i
COc1ccc(Cl)cc1NC(=O)Cn1nnc(C(=O)NCc2ccc3c(c2)OCO3)c1N	69.3*	-21.8	2.6	21.9	i
CC1(C)CC(=O)C=C(c2cccc(O)c2)C1	-39.5	27.7	-13.1	-27.7	·
COc1ccc(Nc2nnc(-c3ccc(C)cc3)c3ccccc23)cc1C(=O)N1CCCCC1	43.6*	-81.1	4.8	81.1*	i

Screening data from PubChem BioAssay.
